Assay results: ChEMBL document CHEMBL4616631, “Design, synthesis and evaluation of phthalide alkyl tertiary amine derivatives as promising acetylcholinesterase inhibitors with high potency and selectivity against Alzheimer's disease” (Bioorg Med Chem, 2020)

How the values were obtained:
[1] = target: T1, Amine oxidase [flavin-containing] A (Homo sapiens, UniProt P21397); test: Inhibition of recombinant human MAO-A expressed in baculovirus infected BTI insect cells at 10 uM using kynuramine as substrate measured after 30 mins by fluorescence based assay relative to control; details: 0.5 h
T1 sequence (P21397 whole entry): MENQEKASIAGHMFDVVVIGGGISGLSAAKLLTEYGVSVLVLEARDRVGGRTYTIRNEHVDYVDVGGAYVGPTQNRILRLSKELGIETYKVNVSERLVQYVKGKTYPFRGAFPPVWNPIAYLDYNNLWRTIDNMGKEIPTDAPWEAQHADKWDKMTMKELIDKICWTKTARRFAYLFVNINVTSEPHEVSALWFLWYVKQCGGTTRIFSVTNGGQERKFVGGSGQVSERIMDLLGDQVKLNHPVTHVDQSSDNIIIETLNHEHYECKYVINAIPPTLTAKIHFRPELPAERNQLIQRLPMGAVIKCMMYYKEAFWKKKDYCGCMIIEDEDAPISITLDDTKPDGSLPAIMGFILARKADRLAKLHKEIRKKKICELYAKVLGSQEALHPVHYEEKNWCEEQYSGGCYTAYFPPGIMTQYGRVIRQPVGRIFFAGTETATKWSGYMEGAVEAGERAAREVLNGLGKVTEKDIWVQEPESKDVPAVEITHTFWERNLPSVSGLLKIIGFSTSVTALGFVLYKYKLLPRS
Summary of the method: (§1)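 Recombinant human MAO-A or MAO-B (7.5 µg/mL) in 100 mM potassium phosphate, pH 7.4, with 20.2 mM KCl and DMSO below 4%. Kynuramine was 45 µM for MAO-A and 30 µM for MAO-B. Incubation 30 min at 37 °C, stopped with NaOH and water, then centrifuged. Supernatant fluorescence ex 310/em 400 nm. Triplicate.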

[2] = target: T2, Amine oxidase [flavin-containing] B (Homo sapiens, UniProt P27338); test: Inhibition of recombinant human MAO-B expressed in baculovirus infected BTI insect cells at 10 uM using kynuramine as substrate measured after 30 mins by fluorescence based assay relative to control; details: 0.5 h; summary of the method: as §1
T2 sequence (P27338 whole entry): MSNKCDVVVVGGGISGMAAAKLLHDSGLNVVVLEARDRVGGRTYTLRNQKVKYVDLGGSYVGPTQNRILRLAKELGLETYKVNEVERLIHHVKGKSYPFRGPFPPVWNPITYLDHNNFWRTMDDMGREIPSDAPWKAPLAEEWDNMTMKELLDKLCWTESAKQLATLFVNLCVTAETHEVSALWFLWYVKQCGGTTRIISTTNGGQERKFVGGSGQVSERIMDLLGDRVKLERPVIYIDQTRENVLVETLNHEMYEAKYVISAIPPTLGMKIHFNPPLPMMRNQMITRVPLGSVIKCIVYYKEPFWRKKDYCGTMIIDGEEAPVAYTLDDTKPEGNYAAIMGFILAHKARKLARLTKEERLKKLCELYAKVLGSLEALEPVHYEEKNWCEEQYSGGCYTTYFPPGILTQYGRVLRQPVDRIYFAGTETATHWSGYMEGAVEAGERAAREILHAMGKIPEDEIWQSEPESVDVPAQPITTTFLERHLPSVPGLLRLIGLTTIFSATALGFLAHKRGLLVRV

[3] = Antioxidant activity assessed as trolox equivalent of AAPH-induced radical scavenging activity at 5 uM preincubated for 15 mins followed by AAPH addition measured every min for 90 mins by ORAC-FL assay; format: functional
Summary of the method: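 ORAC-FL in 75 mM phosphate buffer, pH 7.4. Sample at 5 µM was preincubated with fluorescein (150 nM final) for 15 min at 37 °C, then AAPH was added (12 mM final). Fluorescence (ex 485/em 535 nm) was read every minute for 90 min. […] Triplicate, at least three independent assays.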

Acetylcholinesterase = Acetylcholinesterase (Electrophorus electricus, UniProt O42275); test: Inhibition of Electrophorus electricus AChE using […] as substrate incubated for 15 mins by Ellman's method
Chain of Acetylcholinesterase (O42275 whole entry): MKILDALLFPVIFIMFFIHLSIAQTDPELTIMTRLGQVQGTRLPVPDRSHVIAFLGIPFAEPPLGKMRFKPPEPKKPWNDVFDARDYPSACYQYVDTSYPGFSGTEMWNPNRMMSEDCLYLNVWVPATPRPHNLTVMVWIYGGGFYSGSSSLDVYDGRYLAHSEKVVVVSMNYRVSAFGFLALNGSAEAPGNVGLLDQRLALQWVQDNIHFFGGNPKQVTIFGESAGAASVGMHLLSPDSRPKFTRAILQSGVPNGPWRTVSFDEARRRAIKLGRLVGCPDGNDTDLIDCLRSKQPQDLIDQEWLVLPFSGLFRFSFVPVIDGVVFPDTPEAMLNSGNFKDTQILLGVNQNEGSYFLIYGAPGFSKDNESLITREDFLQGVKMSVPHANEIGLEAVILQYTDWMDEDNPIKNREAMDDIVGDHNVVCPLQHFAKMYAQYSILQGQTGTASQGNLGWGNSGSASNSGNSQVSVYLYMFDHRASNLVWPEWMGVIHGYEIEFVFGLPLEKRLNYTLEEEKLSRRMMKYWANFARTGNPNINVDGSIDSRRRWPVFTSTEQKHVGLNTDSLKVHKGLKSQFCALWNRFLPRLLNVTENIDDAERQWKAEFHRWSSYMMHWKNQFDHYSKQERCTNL

[4] = target: Butyrylcholinesterase (BuChE) (Rattus norvegicus, UniProt Q9JKC1); test: Inhibition of BuChE in rat serum at 50 uM using S-butylthiocholine iodide as substrate by Ellman's method relative to control; format: cell-free; details: probe S-butylthiocholine iodide
Chain of Butyrylcholinesterase (BuChE) (Q9JKC1 whole entry): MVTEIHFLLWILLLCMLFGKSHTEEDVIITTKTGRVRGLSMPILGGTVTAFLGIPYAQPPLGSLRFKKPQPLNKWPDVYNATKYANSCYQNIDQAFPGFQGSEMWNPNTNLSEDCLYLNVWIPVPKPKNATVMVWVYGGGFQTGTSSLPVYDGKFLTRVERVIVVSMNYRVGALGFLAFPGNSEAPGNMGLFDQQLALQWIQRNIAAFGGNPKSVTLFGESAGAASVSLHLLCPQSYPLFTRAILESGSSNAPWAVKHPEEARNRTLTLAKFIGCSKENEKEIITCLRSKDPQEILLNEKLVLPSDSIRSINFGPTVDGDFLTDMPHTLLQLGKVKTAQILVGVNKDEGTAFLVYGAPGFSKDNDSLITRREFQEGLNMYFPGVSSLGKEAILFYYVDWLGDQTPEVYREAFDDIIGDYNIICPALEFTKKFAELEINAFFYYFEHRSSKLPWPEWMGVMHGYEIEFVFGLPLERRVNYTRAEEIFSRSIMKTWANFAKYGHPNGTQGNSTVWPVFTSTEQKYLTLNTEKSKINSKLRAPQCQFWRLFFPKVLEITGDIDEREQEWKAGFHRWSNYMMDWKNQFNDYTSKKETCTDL
Summary of the method: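 Rat serum (25%) as BuChE source, S-butylthiocholine iodide 1 mM, DTNB 0.2%, in 0.1 mM phosphate buffer pH 7.4, 37 °C 15 min (modified Ellman); absorbance change at 405 nm. Three independent experiments, each in triplicate.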

[5] = target: Amyloid-beta precursor protein (Homo sapiens) (UniProt P05067); test: Inhibition of HFIP-pretreated self-induced amyloid beta (1 to 42) (unknown origin) aggregation at 25 uM measured after 24 hrs by ThT fluorescence assay relative to control
Chain of Amyloid-beta precursor protein (Homo sapiens) (P05067 whole entry): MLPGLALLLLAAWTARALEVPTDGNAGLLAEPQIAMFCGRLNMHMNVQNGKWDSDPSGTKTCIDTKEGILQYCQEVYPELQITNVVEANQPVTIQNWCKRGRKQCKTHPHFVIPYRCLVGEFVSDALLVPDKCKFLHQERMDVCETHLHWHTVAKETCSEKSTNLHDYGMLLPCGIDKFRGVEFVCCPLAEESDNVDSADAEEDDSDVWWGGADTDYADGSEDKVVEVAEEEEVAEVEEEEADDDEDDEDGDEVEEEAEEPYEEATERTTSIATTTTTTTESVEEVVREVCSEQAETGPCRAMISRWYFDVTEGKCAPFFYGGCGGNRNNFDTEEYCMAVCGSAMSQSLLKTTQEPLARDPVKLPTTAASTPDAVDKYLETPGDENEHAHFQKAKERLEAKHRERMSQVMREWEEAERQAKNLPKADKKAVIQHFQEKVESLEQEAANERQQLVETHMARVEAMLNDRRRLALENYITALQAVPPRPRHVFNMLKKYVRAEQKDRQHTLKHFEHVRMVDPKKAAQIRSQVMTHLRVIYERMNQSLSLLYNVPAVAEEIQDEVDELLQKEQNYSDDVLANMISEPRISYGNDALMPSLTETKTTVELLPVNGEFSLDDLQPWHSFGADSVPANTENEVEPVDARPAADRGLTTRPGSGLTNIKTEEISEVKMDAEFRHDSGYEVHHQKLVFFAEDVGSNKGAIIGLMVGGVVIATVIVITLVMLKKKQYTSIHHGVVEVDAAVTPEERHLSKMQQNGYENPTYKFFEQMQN
Summary of the method: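 Aβ1-42 was pretreated in HFIP for 24 h at room temperature, dried, and dissolved in DMSO to a 200 µM stock. Aβ (25 µM) was incubated with compound (25 µM) at 37 °C for 24 h. ThT was added at 5 µM in glycine-NaOH, pH 8.5. Fluorescence ex 446/em 490 nm, background-subtracted; inhibition = (1−IFi/IFc)×100. Triplicate.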

[6] = Permeability of the compound at 100 ug/ml measured after 18 hrs by PAMPA assay; format: ADME; details: read-out: permeability
Summary of the method: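 PAMPA-BBB. Filter coated with porcine brain lipid in dodecane. Compound (DMSO stock 5 mg/mL) was diluted to 100 µg/mL in PBS/EtOH (70:30) in the donor well, with PBS/EtOH in the acceptor. Left 18 h at 25 °C. Acceptor concentration read at ten wavelengths in four wells. Three independent runs, validated with 11 reference drugs.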

| SMILES | inhibition at 10 µM [1] | inhibition at 10 µM [2] | Activity [3] | IC50 (Acetylcholinesterase) | inhibition at 50 µM [4] | inhibition [5] | Papp at 18 h, 100 ug/ml [6] |
| --- | --- | --- | --- | --- | --- | --- | --- |
| CCN(CCC/C=C1\OC(=O)c2cc(OC)c(OC)cc21)Cc1ccccc1 | 10.4% | 13.8% | 0.36 µMequiv/µM | 360 nM | 17.3% | 17% |  |
| CCN(CCCCC1OC(=O)c2cc(OC)c(OC)cc21)Cc1ccccc1 (centres undefined) | 7.1% | 5.51% | 0.23 µMequiv/µM | 580 nM | 23.1% | 15.6% |  |
| COc1cc2c(cc1OC)/C(=C\CCCN(C)Cc1ccccc1)OC2=O | 17.9% | 1.09% | 0.49 µMequiv/µM | 640 nM | 27.3% | 8.6% |  |
| CCN(CC)CCC/C=C1/OC(=O)c2cc(OC)c(OC)cc21 | 5.77% | 19.7% | 0.22 µMequiv/µM | 6260 nM | 4.19% | 15.1% |  |
| CCN(CCCCCCC1OC(=O)c2cc(OC)c(OC)cc21)Cc1ccccc1N(C)C (centres undefined) | 14.3% | 13.4% | 0.6 µMequiv/µM | 1240 nM | 40.5% | 7.66% |  |
| COc1ccccc1CN(C)CCC/C=C1\OC(=O)c2cc(OC)c(OC)cc21 | 2.9% | 10.3% | 0.44 µMequiv/µM | 1640 nM | 16.8% | 15.1% |  |
| CCN(CCC/C=C1/OC(=O)c2cc(OC)c(OC)cc21)Cc1ccccc1 | 12.6% | 15.8% | 0.52 µMequiv/µM | 1400 nM | 11% | 30.3% |  |
| CCN(CCCCC1OC(=O)c2cc(OC)c(OC)cc21)Cc1ccccc1N(C)C (centres undefined) | 17.8% | 15% | 0.43 µMequiv/µM | 260 nM | 44.8% | 15.3% |  |
| COc1cc2c(cc1OC)/C(=C\CCCCCN(C)Cc1ccccc1)OC2=O | 22.3% | 5.66% | 0.43 µMequiv/µM | 4.84 nM | 17.6% | 12.4% | 10.3 ×10⁻⁶ cm/s |
| CCN(CC)CCCCC1OC(=O)c2cc(OC)c(OC)cc21 (centres undefined) | 2.45% | 21.5% | 0.31 µMequiv/µM | 14700 nM | 5.1% | 15% |  |
| COc1cc2c(cc1OC)/C(=C/CCCN1CCCCC1)OC2=O | 1.95% | 32.3% | 0.28 µMequiv/µM | 4560 nM | 21.9% | 4.9% |  |
| COc1cc2c(cc1OC)/C(=C\CCCN1CCCCC1)OC2=O | 1.52% | 38.8% | 0.32 µMequiv/µM | 440 nM | 26.9% | 11.3% |  |
| CCN(CCCCC/C=C1/OC(=O)c2cc(OC)c(OC)cc21)Cc1ccccc1N(C)C | 28% | 7.3% | 1.2 µMequiv/µM | 890 nM | 35.2% | 13% |  |
| CCN(CCC/C=C1\OC(=O)c2cc(OC)c(OC)cc21)Cc1ccc(N(C)C)cc1 | 12.9% | 8.86% | 2.75 µMequiv/µM | 23400 nM | 13.6% | 22% |  |
| CCN(CCC/C=C1/OC(=O)c2cc(OC)c(OC)cc21)Cc1ccccc1N(C)C | 30% | 2.1% | 1.07 µMequiv/µM | 350 nM | 43.1% | 8.2% |  |
| COc1cc2c(cc1OC)/C(=C/CCCN(C)Cc1ccccc1)OC2=O | 10.9% | 11.9% | 0.32 µMequiv/µM | 340 nM | 12.2% | 11.7% |  |
| COc1cc2c(cc1OC)C(CCCCN(C)Cc1ccccc1)OC2=O (centres undefined) | 8% | 6.4% | 0.29 µMequiv/µM | 350 nM | 11.5% | 8.9% |  |
| COc1ccccc1CN(C)CCC/C=C1/OC(=O)c2cc(OC)c(OC)cc21 | 4.9% | 9.44% | 0.38 µMequiv/µM | 410 nM | 21.9% | 19.1% |  |
| COc1cc2c(cc1OC)C(CCCCN1CCCCC1)OC2=O (centres undefined) | 1.92% | 34.7% | 0.22 µMequiv/µM | 15800 nM | 8.14% | < 5% |  |
| COc1ccccc1CN(C)CCCCC1OC(=O)c2cc(OC)c(OC)cc21 (centres undefined) | 0.25% | 5.7% | 0.27 µMequiv/µM | 490 nM | 21.7% | 14.4% |  |
| CCN(CCC/C=C1/OC(=O)c2cc(OC)c(OC)cc21)Cc1ccccc1OC | 27.1% | 4.8% | 0.53 µMequiv/µM | 800 nM | 19.1% | 19% |  |
| CCN(CCCCC1OC(=O)c2cc(OC)c(OC)cc21)Cc1ccc(N(C)C)cc1 (centres undefined) | 12.1% | 9.47% | 2.59 µMequiv/µM | 24900 nM | 6.2% | < 5% |  |
| CCN(CCC/C=C1\OC(=O)c2cc(OC)c(OC)cc21)Cc1ccccc1OC | 26.7% | 12% | 0.94 µMequiv/µM | 1540 nM | 18.7% | 23.8% |  |
| COc1cc2c(cc1OC)C(CCCCCCN(C)Cc1ccccc1)OC2=O (centres undefined) | 7.88% | 16.3% | 0.25 µMequiv/µM | 160 nM | 13.9% | 13% | 13.6 ×10⁻⁶ cm/s |
| CCN(CCCCC1OC(=O)c2cc(OC)c(OC)cc21)Cc1ccccc1OC (centres undefined) | 27.8% | 10.4% | 0.74 µMequiv/µM | 370 nM | 29.8% | 13.8% |  |
| CCN(CCC/C=C1/OC(=O)c2cc(OC)c(OC)cc21)Cc1ccc(N(C)C)cc1 | 12.7% | 17% | 2.89 µMequiv/µM | 13800 nM | 14.1% | 21.7% |  |
| CCN(CCC/C=C1\OC(=O)c2cc(OC)c(OC)cc21)Cc1ccccc1N(C)C | 29.1% | 9.9% | 0.78 µMequiv/µM | 210 nM | 40.5% | 15.4% |  |
